Laboratory results: ChEMBL document CHEMBL4049451, “Exploring the Role of N6-Substituents in Potent Dual Acting 5'-C-Ethyltetrazolyladenosine Derivatives: Synthesis, Binding, Functional Assays, and Antinociceptive Effects in Mice ∇” (J Med Chem, 2017)
The source made the active and inactive calls. No cut-off for these calls is given here.

Assays:
Adenosine receptor A3 [1] = target: T1, Adenosine receptor A3 (Rattus norvegicus, UniProt P28647); assay: Displacement of [3H]NECA from recombinant rat adenosine A3 receptor expressed in CHO cell membranes after 3 hrs by microbeta scintillation counting
T1 sequence (P28647 whole entry): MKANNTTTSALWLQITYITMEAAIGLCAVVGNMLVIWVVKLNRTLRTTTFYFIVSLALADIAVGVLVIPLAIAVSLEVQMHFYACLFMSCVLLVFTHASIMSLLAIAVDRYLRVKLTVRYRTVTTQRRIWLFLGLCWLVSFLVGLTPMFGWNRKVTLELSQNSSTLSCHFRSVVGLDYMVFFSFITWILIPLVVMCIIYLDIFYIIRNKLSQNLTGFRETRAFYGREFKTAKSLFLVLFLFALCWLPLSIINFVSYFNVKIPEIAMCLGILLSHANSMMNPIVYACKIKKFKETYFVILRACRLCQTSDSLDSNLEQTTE
How it was run: (§1)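 CHO membranes with stable human A1, A2A, A3 or rat A3 (1000g then 100 000g spin, stored -80 °C). Competition: hA1 1 nM [3H]CCPA, nonspecific with 1 mM theophylline; hA2A 10 nM [3H]NECA; hA3 1 nM [3H]HEMADO; rA3 30 nM [3H]NECA; latter three nonspecific with 100 μM R-PIA.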

[2] = Selectivity ratio of Ki for recombinant rat adenosine A3 receptor expressed in CHO cell membranes to Ki for recombinant human adenosine A3 receptor expressed in CHO cell membranes; type: cell-based; how it was run: as §1
Adenosine receptor A1 [3] = target: T2, Adenosine receptor A1 (Homo sapiens, UniProt P30542); assay: Agonist activity at recombinant human adenosine A1 receptor expressed in CHO cell membranes assessed as inhibition of forskolin-stimulated adenylyl cyclase activity after 10 mins in presence of [alpha-32P]ATP; type: functional, cell-based
T2 sequence (P30542 whole entry): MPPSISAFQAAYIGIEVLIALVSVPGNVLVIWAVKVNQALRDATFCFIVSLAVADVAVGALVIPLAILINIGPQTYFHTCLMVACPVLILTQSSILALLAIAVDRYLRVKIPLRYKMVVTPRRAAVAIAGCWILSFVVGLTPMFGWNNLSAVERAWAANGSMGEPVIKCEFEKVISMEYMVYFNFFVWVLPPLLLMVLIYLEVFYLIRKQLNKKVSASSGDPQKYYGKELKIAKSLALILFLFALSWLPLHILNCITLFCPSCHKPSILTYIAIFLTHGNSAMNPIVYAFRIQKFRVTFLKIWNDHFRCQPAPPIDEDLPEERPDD
How it was run: (§2)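 hA1 in CHO cell membranes (single high-speed spin, resuspended in 50 mM Tris/HCl pH 7.4, used immediately); agonist inhibition of forskolin-stimulated adenylyl cyclase; efficacy relative to CCPA as reference full agonist (100%). Geometric means with 95% confidence intervals, n = 3.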

Adenosine receptor A1 [4] = target: T2, Adenosine receptor A1; assay: Displacement of [3H]CCPA from recombinant human adenosine A1 receptor expressed in CHO cell membranes after 3 hrs by microbeta scintillation counting; how it was run: as §1
Adenosine receptor A2a [5] = target: T3, Adenosine receptor A2a (Homo sapiens, UniProt P29274); assay: Displacement of [3H]NECA from recombinant human adenosine A2A receptor expressed in CHO cell membranes after 3 hrs by microbeta scintillation counting; how it was run: as §1
Adenosine receptor A3 [6] = target: T4, Adenosine receptor A3 (Homo sapiens, UniProt P0DMS8); assay: Displacement of [3H]HEMADO from recombinant human adenosine […] receptor expressed in CHO cell membranes after 3 hrs by microbeta scintillation counting; how it was run: as §1
T4 sequence (P0DMS8 whole entry): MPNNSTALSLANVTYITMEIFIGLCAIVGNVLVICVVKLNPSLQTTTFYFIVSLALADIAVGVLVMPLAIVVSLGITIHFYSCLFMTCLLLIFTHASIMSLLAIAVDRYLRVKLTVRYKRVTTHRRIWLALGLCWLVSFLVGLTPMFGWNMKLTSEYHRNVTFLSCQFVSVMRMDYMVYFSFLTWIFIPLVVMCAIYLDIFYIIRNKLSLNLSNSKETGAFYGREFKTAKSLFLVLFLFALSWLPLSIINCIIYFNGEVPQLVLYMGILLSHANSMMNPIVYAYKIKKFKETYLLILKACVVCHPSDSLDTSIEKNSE

Adenosine receptor A2a [7] = target: T3, Adenosine receptor A2a; assay: Agonist activity at recombinant human adenosine A2A receptor expressed in CHO cell membranes assessed as stimulation of adenylyl cyclase activity by [alpha-32P]ATP assay; type: functional, cell-based
How it was run: (§3)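 hA2A or hA2B in CHO cell membranes (one high-speed spin, pellet in 50 mM Tris/HCl pH 7.4, used immediately); agonist stimulation of adenylyl cyclase gives EC50; partial agonism judged as efficacy against 100 μM NECA as full agonist. Geometric means, 95% confidence intervals, n = 3.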

Adenosine receptor A2b = target: T5, Adenosine receptor A2b (Homo sapiens, UniProt P29275); assay: Agonist activity at recombinant human adenosine A2B receptor expressed in CHO cell membranes assessed as stimulation of adenylyl cyclase activity by [alpha-32P]ATP assay; type: functional, cell-based; how it was run: as §3
T5 sequence (P29275 whole entry): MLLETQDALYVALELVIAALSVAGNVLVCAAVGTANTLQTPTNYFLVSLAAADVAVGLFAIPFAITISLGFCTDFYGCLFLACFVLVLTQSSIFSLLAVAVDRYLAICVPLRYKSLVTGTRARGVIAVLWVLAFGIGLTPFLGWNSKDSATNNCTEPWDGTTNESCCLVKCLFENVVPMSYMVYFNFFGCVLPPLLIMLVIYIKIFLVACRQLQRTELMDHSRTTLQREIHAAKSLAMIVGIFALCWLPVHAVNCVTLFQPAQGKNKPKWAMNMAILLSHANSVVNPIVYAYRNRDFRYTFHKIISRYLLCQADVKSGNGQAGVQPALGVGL

[8] = target: T6, Adenosine receptor A2b (Homo sapiens) (UniProt P29275); assay: Partial agonist activity at recombinant human adenosine A2B receptor expressed in CHO cell membranes assessed as stimulation of adenylyl cyclase activity by [alpha-32P]ATP assay relative to NECA; type: functional, cell-based; how it was run: as §3
T6 sequence (whole entry): T5 sequence (P29275 whole entry)

Adenosine receptor A3 [9] = target: T4, Adenosine receptor A3; assay: Antagonist activity at recombinant human adenosine A3 receptor expressed in CHO cell membranes assessed as reversal of NECA-mediated inhibition of adenylyl cyclase activity after 10 mins by [alpha-32P]ATP assay; type: functional, cell-based
Homo sapiens [10] = organism: Homo sapiens; assay: Selectivity ratio of Ki for recombinant human adenosine A2A receptor expressed in CHO cell membranes to Ki for recombinant human adenosine A1 receptor expressed in CHO cell membranes; type: cell-based; how it was run: as §1
Homo sapiens [11] = organism: Homo sapiens; assay: Selectivity ratio of Ki for recombinant human adenosine A2A receptor expressed in CHO cell membranes to Ki for recombinant human adenosine A3 receptor expressed in CHO cell membranes; type: cell-based; how it was run: as §1
[12] = target: Adenosine receptors; A1 & A3 (Homo sapiens) (UniProt P30542+P0DMS8); assay: Selectivity ratio of Ki for recombinant human adenosine A3 receptor expressed in CHO cell membranes to Ki for recombinant human adenosine A1 receptor expressed in CHO cell membranes; type: cell-based; how it was run: as §1
[13] = target: T7, Adenosine receptor A1 (Homo sapiens) (UniProt P30542); assay: Agonist activity at recombinant human adenosine A1 receptor expressed in CHO cell membranes assessed as inhibition of forskolin-stimulated adenylyl cyclase activity after 10 mins relative to CCPA; type: functional, cell-based; how it was run: as §2
T7 sequence (whole entry): T2 sequence (P30542 whole entry)

Adenosine receptor A2a [14] = target: T3, Adenosine receptor A2a; assay: Agonist activity at recombinant human adenosine A2A receptor expressed in CHO cell membranes assessed as stimulation of adenylyl cyclase activity relative to NECA; type: functional, cell-based; how it was run: as §3
[15] = target: T7, Adenosine receptor A1 (Homo sapiens); assay: Partial agonist activity at recombinant human adenosine A1 receptor expressed in CHO cell membranes assessed as inhibition of forskolin-stimulated adenylyl cyclase activity after 10 mins in presence of [alpha-32P]ATP relative to CCPA; type: functional, cell-based; how it was run: as §2
[16] = target: T6, Adenosine receptor A2b (Homo sapiens); assay: Agonist activity at recombinant human adenosine A2B receptor expressed in CHO cell membranes assessed as stimulation of adenylyl cyclase activity relative to NECA; type: functional, cell-based; how it was run: as §3
Mus musculus [17] = assay: Antinociceptive activity in formalin induced nociceptive mouse model assessed as reduction in late nociceptive behavior administered via ip 10 mins prior to formalin induction measured for 15 to 60 mins; type: functional, organism-based
How it was run: (§4)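 Mice, randomized, n = 8–10 per group; ip compound or vehicle (10% DMSO in 0.9% NaCl) 10 min before formalin (1.25% in saline, 30 μL) into dorsal hind paw. Lifting, licking, shaking, flinching timed every 5 min for 60 min; phase 1 0–7 min, phase 2 15–60 min; mean ± SEM.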

[18] = Lipophilicity, log P of the compound; type: physicochemical; settings: octanol/water
Mus musculus [19] = assay: Antinociceptive activity in formalin induced nociceptive mouse model assessed as reduction in nociceptive behavior at 1 mg/kg, ip administered 10 mins prior to formalin induction measured up to 7 mins in presence of adenosine A3 agonist 2Cl-IBMECA; type: functional, organism-based; how it was run: as §4
Mus musculus [20] = assay: Antinociceptive activity in formalin induced nociceptive mouse model assessed as reduction in nociceptive behavior at 1 mg/kg, ip administered 10 mins prior to formalin induction measured for 15 to 60 mins in presence of adenosine A3 agonist 2Cl-IBMECA; type: functional, organism-based; how it was run: as §4
Mus musculus [21] = assay: Antinociceptive activity in formalin induced nociceptive mouse model assessed as reduction in nociceptive behavior at 0.5 mg/kg, ip administered 10 mins prior to formalin induction measured up to 7 mins; type: functional, organism-based; how it was run: as §4
Mus musculus [22] = assay: Antinociceptive activity in formalin induced nociceptive mouse model assessed as reduction in nociceptive behavior at 0.5 mg/kg, ip administered 10 mins prior to formalin induction measured for 15 to 60 mins; type: functional, organism-based; how it was run: as §4

T3 sequence (P29274 whole entry): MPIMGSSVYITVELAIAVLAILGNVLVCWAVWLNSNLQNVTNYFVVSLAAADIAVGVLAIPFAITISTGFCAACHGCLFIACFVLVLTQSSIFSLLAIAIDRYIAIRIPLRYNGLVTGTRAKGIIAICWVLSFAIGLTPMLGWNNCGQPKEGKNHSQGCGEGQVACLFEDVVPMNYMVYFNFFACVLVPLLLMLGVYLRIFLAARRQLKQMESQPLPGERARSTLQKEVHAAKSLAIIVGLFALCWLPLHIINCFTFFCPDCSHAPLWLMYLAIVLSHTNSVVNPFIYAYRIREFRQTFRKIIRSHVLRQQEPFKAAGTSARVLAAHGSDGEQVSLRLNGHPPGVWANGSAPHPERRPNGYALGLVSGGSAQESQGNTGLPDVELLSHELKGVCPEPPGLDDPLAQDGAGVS

Compound	Ki (Adenosine receptor A3 [1])	EC50 (Adenosine receptor A1 [3])	Ki (Adenosine receptor A1 [4])	Ki (Adenosine receptor A2a [5])	Ki (Adenosine receptor A3 [6])	EC50 (Adenosine receptor A2a [7])	EC50 (Adenosine receptor A2b)	Activity [8]	EC50 (Adenosine receptor A3 [9])	Ratio Ki [12]	Efficacy [13]	Efficacy (Adenosine receptor A2a [14])	Efficacy [16]	Ratio Ki [2]	Ratio Ki (Homo sapiens [10])	Ratio Ki (Homo sapiens [11])	further results
CCn1nnc([C@H]2O[C@@H](n3cnc4c(NCC5CC5)ncnc43)[C@H](O)[C@@H]2O)n1	65.2 nM	7.73 nM	0.438 nM	112 nM	0.575 nM	16.6 nM	637 nM	81%	3.53 nM	1.3	> 90%	> 90%	–	110 to 114	256	196	–
CCn1nnc([C@H]2O[C@@H](n3cnc4c(NCc5cccc(I)c5)ncnc43)C(O)C2O)n1 (single isomer, unassigned)	6.1 nM	27.4 nM	0.768 nM	16.8 nM	0.532 nM	2.87 nM	235 nM	–	2.38 nM	0.69	–	> 90%	> 90%	12	22	32	inhibition [15]: 87%
O[C@@H]1[C@H](O)[C@@H](CCl)O[C@H]1n1cnc2c(NC3C[C@@H]4CC[C@@H]3C4)ncnc21 (mixture of isomers)	–	–	–	–	–	–	–	–	–	–	–	–	–	–	–	–	Activity (Mus musculus [19]): Active; Activity (Mus musculus [20]): Active; Activity (Mus musculus [21]): inactive; Activity (Mus musculus [22]): inactive

Second part, led by results:

Ki (Adenosine receptor A3 [1])	EC50 (Adenosine receptor A1 [3])	Ki (Adenosine receptor A1 [4])	Ki (Adenosine receptor A2a [5])	Ki (Adenosine receptor A3 [6])	EC50 (Adenosine receptor A2a [7])	EC50 (Adenosine receptor A2b)	Activity [8]	EC50 (Adenosine receptor A3 [9])	Ratio Ki [12]	Efficacy [13]	Efficacy (Adenosine receptor A2a [14])	Efficacy [16]	Compound	Ratio Ki [2]	Ratio Ki (Homo sapiens [10])	Ratio Ki (Homo sapiens [11])	further results
66 nM	7.66 nM	0.864 nM	146 nM	0.875 nM	21.6 nM	222 nM	86%	5.4 nM	1	–	–	–	CCn1nnc([C@H]2O[C@@H](n3cnc4c(NC5CC5)ncnc43)[C@H](O)[C@@H]2O)n1	76	170	168	–
2.69 nM	58.5 nM	1.41 nM	29.8 nM	0.386 nM	6.71 nM	592 nM	–	2.2 nM	0.27	> 90%	> 90%	> 90%	CCn1nnc([C@H]2O[C@@H](n3cnc4c(NCc5cccc(Cl)c5)ncnc43)[C@H](O)[C@@H]2O)n1	6.9	21	77	Activity (Mus musculus [17]): Dose-dependent effect; logP [18]: 2.57
